Data from ChEMBL document CHEMBL2010641, “A novel 3,4-dihydropyrimidin-2(1H)-one: HIV-1 replication inhibitors with improved metabolic stability” (Bioorg Med Chem Lett, 2012).
The source made the active and inactive calls. The rule behind the calls is not given here.

Assays:
[1] = Half life in human liver microsomes at 2 uM; assay type: ADME, Microsome
Summary of the method: (§1)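 Compound at 2 µM final was incubated with rat or human liver microsomes (0.5 mg/mL protein) in potassium phosphate buffer with 0.2% DMSO final. Reaction was started with NADPH and stopped at 0, 5, 10, 30, 60 and 120 min. Loss of parent was measured by LC/MS (ESI quadrupole, water/acetonitrile with 0.1% formic acid gradient). Values are geometric means of n = 2.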

[2] = test system: Human immunodeficiency virus 1; experiment: Antiviral activity against HIV1 LAI infected in CEMx174 cells coexpressing GFP after 5 days by fluorimetry; assay type: functional, organism-based; settings: for EC50: Human immunodeficiency virus 1, LAI, CEMx174, 120 h
Summary of the method: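 Cells (4000/well) pre-incubated with compound diluted in DMSO for 1 h at 37 °C, 5% CO2, then infected with HIV-1 LAI at MOI 3 and cultured 5 days at 37 °C, 5% CO2. EC50 is the concentration inhibiting viral replication by 50%. Values are geometric means of two determinations (n = 2), each within 25% of the mean.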

[3] = Half life in rat liver microsomes at 2 uM; assay type: ADME, Microsome; summary of the method: as §1
[4] = Cytotoxicity against human CEmx174 cells; assay type: cell-based
Summary of the method: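 CC50 is the concentration that reduces viability of uninfected cells by 50%. Reported as the geometric mean of two determinations (n = 2), each within 25% of the mean.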

| SMILES | half-life at 2 µM [1] [min] | EC50 [2] [µM] | half-life at 2 µM [3] [min] | CC50 [4] [µM] | Activity [2] |
| --- | --- | --- | --- | --- | --- |
| CCC1=C(C(=O)CC2CCC(CC)CC2)[C@H](c2ccc(O)c(Cl)c2)NC(=O)N1 (stereo not given in full) | 24 | 0.087 | 16 | > 10 |  |
| CCC1=C(C(=O)CC2CCC(C(C)C)CC2)[C@H](c2ccc(O)c(Cl)c2)NC(=O)N1 (stereo not given in full) |  | 1.4 |  | > 10 |  |
| CCC1=C(c2nc(C3CCCCC3)co2)[C@H](c2ccc(O)c(Cl)c2)NC(=O)N1 | 132 | 0.116 | 54 | > 10 |  |
| O=C1NC2=C(C(=O)OC2)C(c2cccc(O)c2)N1 (stereo not given) |  | > 10 |  | > 10 |  |
| CCC1=C(c2nc(C3CCCCC3)c[nH]2)[C@H](c2ccc(O)c(F)c2)NC(=O)N1 |  | > 10 |  | > 10 |  |
| CCC1=C(C(=O)OCC2CCCCC2)[C@H](c2ccc(O)c(Cl)c2)NC(=O)N1 | 36 | 0.019 | 7 | > 10 |  |
| Cc1ccnc2c1NC(=O)c1cccnc1N2C1CC1 [NEVIRAPINE] |  |  |  | > 10 |  |
| CCC1=C(C(=O)CC2CCCCC2)[C@H](c2ccc(O)c(Cl)c2)NC(=O)N1 | 18 | 0.983 | 7 | > 10 |  |
| CCC1=C(C(=O)CCC2CCCC2)[C@H](c2ccc(O)c(Cl)c2)NC(=O)N1 |  | 0.42 |  | > 10 |  |
| CCC1=C(C(=O)O)[C@H](c2cccc(O)c2)NC(=O)N1 |  |  |  |  | inactive |
| CCC1=C(C(=O)O)[C@H](c2ccc(O)c(Cl)c2)NC(=O)N1 |  |  |  |  | inactive |
| CCC1=C(C(=O)CC2CCCC2)[C@H](c2ccc(O)c(Cl)c2)NC(=O)N1 |  | 3.28 |  | > 10 |  |
| O=C1NC2=C(C(=O)OCC2)C(c2cccc(O)c2)N1 (stereo not given) |  | > 10 |  | > 10 |  |
| CCC1=C(C(=O)CC2CCC(C)CC2)[C@H](c2ccc(O)c(Cl)c2)NC(=O)N1 (stereo not given in full) |  | 0.48 |  | > 10 |  |
| CCC1=C(C(=O)OCC2CCCCC2)[C@H](c2cccc(O)c2)NC(=O)N1 | 11 |  | 1.5 | > 10 |  |
| CCC1=C(C(=O)CC2CCC(OC)CC2)[C@H](c2ccc(O)c(Cl)c2)NC(=O)N1 (stereo not given in full) |  | > 10 |  | > 10 |  |
| CCC1=C(C(=O)CCC2CCCCCC2)[C@H](c2ccc(O)c(Cl)c2)NC(=O)N1 |  | 0.329 |  | > 10 |  |
| CCC1=C(c2nc(C3CCCCC3)cs2)[C@H](c2ccc(O)c(Cl)c2)NC(=O)N1 | 682 | 0.078 | 30 | > 10 |  |
| CCC1=C(C(=O)CCC2CCCCC2)[C@H](c2ccc(O)c(Cl)c2)NC(=O)N1 | 22 | 0.403 | 5 | > 10 |  |
| CCC1=C(C(=O)CCc2ccccc2)[C@H](c2ccc(O)c(Cl)c2)NC(=O)N1 |  | > 10 |  | > 10 |  |
